Active and inactive are the calls of the source. The calls are words filed in the database; no cut-off is given here.
Assays:
[1] = tested on: Human immunodeficiency virus 1; experiment: Antiviral activity against B clade R5 tropic HIV1 SF162 in HeLa H1-JC.37 cells by focal infectivity assay; type: functional, organism-based; settings: Human immunodeficiency virus 1, SF162, HeLa
Outline: (§1)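 HeLa H1-JC.37 cells were seeded at 4.5 x 10^3/well and grown overnight at 37°C. Drug was added in DMEM/0.1% FBS for 1 h. Cells then adsorbed 20–60 FFU of virus with drug for 1–2 h. FBS was raised to 10% with drug held constant, then cells were incubated 4 days. Foci were immunostained and counted as % of no-drug control. EC50 came from a regression line; ≥5 wells, ≥3 experiments.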

[2] = tested on: Human immunodeficiency virus 1; experiment: Antiviral activity against B clade X4 R5 tropic HIV1 89.6 in HeLa H1-JC.37 cells by focal infectivity assay; type: functional, organism-based; settings: Human immunodeficiency virus 1, 89.6, HeLa; outline: as §1
[3] = tested on: Human immunodeficiency virus 1; experiment: Antiviral activity against HIV1 NL43 in CEMx174 cells after 2 hrs by p24 antigen capture ELISA; type: functional, organism-based
Outline: (§2)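 NL4-3 was preincubated with drug for 2 h at 37°C and diluted 400-fold in medium with 0.1% FBS. It was added to CEMx174 (5 x 10^4/well), PHA-stimulated PBMCs (1 x 10^4/well) or HeLa H1-JC.37 cells (4.5 x 10^4/well) for 2 h. Cells were washed twice by centrifugation, resuspended in 10% FBS, and cultured 4 days at 37°C. Supernatant p24 was measured by antigen-capture ELISA.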

[4] = tested on: Human immunodeficiency virus 1; experiment: Binding affinity to HIV1 ogp140 by SPR competition study in presence of gp41 MAb F240
Outline: (§3)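 SPR was run at 25°C in HBS-P (pH 7.4). MAbs (10 µg/ml) were captured on immobilized goat anti-human Ig. 50 nM oligomeric gp140 was preincubated 30 min with 0, 1, 5 or 10 µM drug, then injected 1 min at 20 µl/min with 2 min dissociation. Surfaces were regenerated with 146 mM H3PO4. Responses were double-referenced and normalized to MAb capture level.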

[5] = tested on: Human immunodeficiency virus 1; experiment: Antiviral activity against HIV1 NL43 in HeLa H1-JC.37 cells pretreated for 2 hrs before viral challenge by FIA; type: functional, organism-based
Outline: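 HeLa H1-JC.37 cells (4.5 x 10^3/well, seeded overnight) were exposed to drug in DMEM/0.1% FBS for 2 h, then washed twice. They were infected with 20–60 FFU NL4-3 for 2 h. Volume was brought to 200 µl at 10% FBS and cells were incubated 4 days at 37°C. Readout was focus counting. A control arm added drug together with virus.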

[6] = tested on: Simian immunodeficiency virus; experiment: Antiviral activity against R5 tropic SIV mac239 in HeLa H1-JC.37 cells by focal infectivity assay; type: functional, organism-based; outline: as §1
[7] = tested on: Human immunodeficiency virus 1; experiment: Antiviral activity against B clade R5 tropic HIV1 92TH014 in HeLa H1-JC.37 cells by focal infectivity assay; type: functional, organism-based; settings: Human immunodeficiency virus 1, 92TH014, HeLa; in the assay text read “dual tropic” for “R5 tropic”; outline: as §1
[8] = tested on: Human immunodeficiency virus 1; experiment: Antiviral activity against E clade R5 tropic HIV1 93TH078 in HeLa H1-JC.37 cells by focal infectivity assay; type: functional, organism-based; settings: Human immunodeficiency virus 1, 93TH078, HeLa; outline: as §1
[9] = tested on: Human immunodeficiency virus 1; experiment: Antiviral activity against C clade R5 tropic HIV1 97ZA009 in HeLa H1-JC.37 cells by focal infectivity assay; type: functional, organism-based; settings: Human immunodeficiency virus 1, 97ZA009, HeLa; outline: as §1
[10] = tested on: Human immunodeficiency virus 1; experiment: Antiviral activity against HIV1 NL43 in PBMCs after 2 hrs by p24 antigen capture ELISA; type: functional, organism-based; outline: as §2
[11] = tested on: Human immunodeficiency virus 1; experiment: Antiviral activity against HIV1 NL43 in HeLa H1-JC.37 cells after 2 hrs by p24 antigen capture ELISA; type: functional, organism-based; outline: as §2
[12] = tested on: Human immunodeficiency virus 1; experiment: Binding affinity to HIV1 ogp140 at by SPR competition study in presence of gp120 MAb b12
[13] = tested on: Human immunodeficiency virus 1; experiment: Antiviral activity against B clade X4 R5 tropic HIV1 92HT593 in HeLa H1-JC.37 cells by focal infectivity assay; type: functional, organism-based; settings: Human immunodeficiency virus 1, 92HT593, HeLa; outline: as §1
[14] = tested on: Human immunodeficiency virus 1; experiment: Antiviral activity against HIV1 NL43 in HeLa H1-JC.37 cells after 2 hrs by focal infectivity assay; type: functional, organism-based
Outline: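 NL4-3 stock (10^5 FFU/ml) was preincubated with drug (0–30 µM) for 2 h at 37°C, then diluted 400-fold in DMEM/0.1% FBS so drug fell below inhibitory levels. The mixture was added to HeLa H1-JC.37 cells for 2 h adsorption. FBS was raised to 10% and cells were incubated 4 days. Focus immunostaining followed, with five replicate wells per concentration.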

[15] = tested on: Human immunodeficiency virus 1; experiment: Antiviral activity against B clade X4 tropic HIV1 NL43 in HeLa H1-JC.37 cells by focal infectivity assay; type: functional, organism-based; settings: Human immunodeficiency virus 1, NL43, HeLa; outline: as §1
[16] = tested on: Human immunodeficiency virus 1; experiment: Antiviral activity against A clade R5 tropic HIV1 92RW016 in HeLa H1-JC.37 cells by focal infectivity assay; type: functional, organism-based; settings: Human immunodeficiency virus 1, 92RW016, HeLa; outline: as §1
[17] = tested on: Human immunodeficiency virus 1; experiment: Antiviral activity against B clade R5 tropic HIV1 BaL in HeLa H1-JC.37 cells by focal infectivity assay; type: functional, organism-based; settings: Human immunodeficiency virus 1, BaL; outline: as §1
[18] = tested on: Human immunodeficiency virus 1; experiment: Binding affinity to HIV1 ogp140 by SPR competition study in presence of gp41 MAb 5F3; outline: as §3
[19] = tested on: Human immunodeficiency virus 1; experiment: Antiviral activity against B clade X4 tropic HIV1 HXBc2 in HeLa H1-JC.37 cells by focal infectivity assay; type: functional, organism-based; settings: Human immunodeficiency virus 1, HXBc2, HeLa; outline: as §1
[20] = tested on: Human immunodeficiency virus 1; experiment: Antiviral activity against C clade R5 tropic HIV1 98TZ013 in HeLa H1-JC.37 cells by focal infectivity assay; type: functional, organism-based; settings: Human immunodeficiency virus 1, 98TZ013, HeLa; outline: as §1
[21] = Cytotoxicity against human HeLa H1-JC.37 cells; type: cell-based

For `O=S(=O)(/C=C/c1cc(O)c(O)c(O)c1)CS(=O)(=O)/C=C/c1cc(O)c(O)c(O)c1`, the EC50 [1] was 400 nM, the EC50 [2] was 410 nM and the Activity [3] was “Active”. The Activity [4] was “Active”, the Activity [5] was “inactive” and the EC50 [6] was 1200 nM. The EC50 [7] was 190 nM, the EC50 [8] was 500 nM and the EC50 [9] was 2300 nM. For the same compound, the Activity [10] was “Active”, the Activity [11] was “Active” and the Activity [12] was “Active”. For the same compound, the EC50 [13] was 340 nM, the Activity [14] was “Active” and the EC50 [15] was 330 nM. The EC50 [16] was 700 nM, the EC50 [17] was 850 nM and the Activity [18] was “Active”. The EC50 [19] was 530 nM, the EC50 [20] was 190 nM and the IC50 [21] was 170000 nM.

Reference: ChEMBL document CHEMBL1143850, “Direct inactivation of human immunodeficiency virus type 1 by a novel small-molecule entry inhibitor, DCM205” (Antimicrob Agents Chemother, 2007)
